In ChEMBL document CHEMBL3352378, “Novel carbazole inhibits phospho-STAT3 through induction of protein-tyrosine phosphatase PTPN6” (J Med Chem, 2014):
Active and inactive are the calls of the source. The rule behind the calls is not given here.

Key:
[1] = Cytotoxicity against human PC3 cells after 72 hrs by MTT assay; type: functional; conditions: PC-3, 72 h
Method in brief: (§1)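 Cells exposed to increasing concentrations for about 72 h, and viability read by MTT. EC50 fitted with CompuSyn. Two independent experiments, each in triplicate, mean ± SEM. Compound stocks 10 mM in DMSO.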

[2] = Antitumor activity against human SUM149 cells xenografted in athymic Balb/c nude mouse at 10 to 30 mg/kg, ip administered every other day for 5 days measured on day 5; type: functional, SUM149PT; conditions: dose mg/kg 10-30; route intraperitoneal
Method in brief: (§2)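 SUM149 cells (3×10^6) implanted subcutaneously in the right auxiliary region of male and female athymic nude mice (18–22 g). Groups of five, randomized; dosed ip every other day at 10 or 30 mg/kg from 1 mg/mL Cremophore 10%/PEG400 3%/PBS vehicle, vehicle control. Tumor volume by caliper (L×w×w/2); body weight, appetite, activity and lethargy monitored.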

A549 [3] = experiment: Cytotoxicity against human A549 cells after 72 hrs by MTT assay; type: functional; conditions: A549, 72 h; method in brief: as §1
Hs-578T [4] = experiment: Induction of PTPN6 protein expression in human Hs578T cells transfected with PTPN6-siRNA after 24 hrs by Western blotting analysis; type: functional, cell-based
Method in brief: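 HS578T cells transfected with 100 nM control or PTPN6 siRNA using Lipofectamine 2000 in serum-free medium. Medium with 20% FBS added after 4 h, and cells kept 3 days. Then treated with DMSO or compound for 24 h. PTPN6 and phospho-STAT3 immunoblotted and quantified by ImageJ densitometry.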

[5] = biological target: Signal transducer and activator of transcription 3 (Homo sapiens) (UniProt P40763); experiment: Inhibition of STAT3 in human Hs578T cells assessed as reduction of survivin mRNA expression at 0.3 to 1 uM after 24 hrs by RT-PCR analysis; type: cell-based; conditions: Hs-578T
Sequence of Signal transducer and activator of transcription 3 (Homo sapiens) (P40763 whole entry): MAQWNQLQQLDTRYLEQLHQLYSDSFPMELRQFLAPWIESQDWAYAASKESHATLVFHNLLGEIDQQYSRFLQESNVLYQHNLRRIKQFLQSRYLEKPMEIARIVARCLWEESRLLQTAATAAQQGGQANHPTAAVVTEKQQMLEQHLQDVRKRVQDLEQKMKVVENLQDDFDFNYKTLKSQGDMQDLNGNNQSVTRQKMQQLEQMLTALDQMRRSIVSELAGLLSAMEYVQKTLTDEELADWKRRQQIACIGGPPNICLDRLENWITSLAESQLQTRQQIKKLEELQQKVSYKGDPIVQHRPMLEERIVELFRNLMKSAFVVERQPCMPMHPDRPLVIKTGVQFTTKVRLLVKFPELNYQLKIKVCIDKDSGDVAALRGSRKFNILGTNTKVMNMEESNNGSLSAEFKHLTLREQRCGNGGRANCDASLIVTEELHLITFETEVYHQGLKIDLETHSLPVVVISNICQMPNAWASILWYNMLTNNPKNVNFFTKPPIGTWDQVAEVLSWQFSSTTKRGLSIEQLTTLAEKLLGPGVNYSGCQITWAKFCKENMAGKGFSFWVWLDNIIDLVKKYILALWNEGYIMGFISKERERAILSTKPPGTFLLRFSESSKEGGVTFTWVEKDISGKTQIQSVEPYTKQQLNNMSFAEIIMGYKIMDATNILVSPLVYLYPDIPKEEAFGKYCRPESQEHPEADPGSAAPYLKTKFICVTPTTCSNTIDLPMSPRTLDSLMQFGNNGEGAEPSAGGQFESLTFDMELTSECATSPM
Method in brief: (§3)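 HS578T and SUM149PT cells treated for 24 h with increasing concentrations. Transcripts measured by RT-PCR, normalized to GAPDH as loading control.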

[6] = biological target: Signal transducer and activator of transcription 3 (Homo sapiens) (UniProt P40763); experiment: Inhibition of STAT3 in human SUM149PT cells assessed as reduction of IL-6 induced STAT3 phosphorylation at Y705 incubated for 2 hrs prior to IL-6 challenge measured after 30 mins by Western blotting analysis; type: cell-based
Mus musculus [7] = experiment: Toxicity in athymic Balb/c nude mouse xenografted with human SUM149 cells assessed as lethargy at 10 to 30 mg/kg, ip administered every other day for 5 days; type: organism-based; design: dose 10-30 mg/kg, route intraperitoneal; conditions: in vivo, 120 h; method in brief: as §2
[8] = biological target: Signal transducer and activator of transcription 3 (Homo sapiens) (UniProt P40763); experiment: Inhibition of STAT3 in human SUM149PT cells assessed as reduction of cyclin D1 mRNA expression at 0.3 to 1 uM after 24 hrs by RT-PCR analysis; type: cell-based; method in brief: as §3
Mus musculus [9] = experiment: Toxicity in athymic Balb/c nude mouse xenografted with human SUM149 cells assessed as loss of appetite at 10 to 30 mg/kg, ip administered every other day for 5 days; type: organism-based; design: dose 10-30 mg/kg, route intraperitoneal; conditions: in vivo, 120 h; method in brief: as §2
HCC1937 = experiment: Cytotoxicity against human HCC1937 cells after 72 hrs by MTT assay; type: functional, cell-based; method in brief: as §1
Hs-578T [10] = experiment: Induction of PTPN6 mRNA expression in human Hs578T cells after 24 hrs by RT-PCR analysis; type: functional, cell-based
Method in brief: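 HS578T and SUM149PT cells given increasing concentrations for 24 h. PTPN6 mRNA measured by RT-PCR, with GAPDH as loading control.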

[11] = biological target: Tyrosine-protein phosphatase non-receptor type 6 (Homo sapiens) (UniProt P29350); experiment: Induction of PTPN6 in human SUM149PT cells assessed as inhibition of STAT3 phosphorylation at 3 uM after 16 hrs by Western blotting analysis in presence of pervanadate; type: cell-based
Sequence of Tyrosine-protein phosphatase non-receptor type 6 (Homo sapiens) (P29350 whole entry): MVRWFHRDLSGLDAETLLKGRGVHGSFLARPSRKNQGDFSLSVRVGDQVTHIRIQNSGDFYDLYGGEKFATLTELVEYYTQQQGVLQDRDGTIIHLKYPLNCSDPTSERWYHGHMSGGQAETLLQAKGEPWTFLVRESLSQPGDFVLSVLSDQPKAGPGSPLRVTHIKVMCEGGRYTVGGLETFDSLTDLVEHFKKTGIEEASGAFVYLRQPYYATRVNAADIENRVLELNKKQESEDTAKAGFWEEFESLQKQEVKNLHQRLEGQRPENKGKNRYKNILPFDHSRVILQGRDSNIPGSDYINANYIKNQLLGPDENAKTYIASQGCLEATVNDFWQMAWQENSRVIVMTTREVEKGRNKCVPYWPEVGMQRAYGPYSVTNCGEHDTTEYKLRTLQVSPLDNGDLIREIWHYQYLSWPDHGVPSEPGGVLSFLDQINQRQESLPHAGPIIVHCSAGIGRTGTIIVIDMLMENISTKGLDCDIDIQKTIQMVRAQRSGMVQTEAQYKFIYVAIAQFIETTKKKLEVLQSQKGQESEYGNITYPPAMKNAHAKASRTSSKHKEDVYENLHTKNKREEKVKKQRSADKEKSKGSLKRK
Method in brief: (§4)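 HS578T and SUM149PT cells treated for 16 h without or with increasing pervanadate as a phosphatase inhibitor; JAK1/2 inhibitor CP690550 run in parallel. Lysates immunoblotted for phospho-STAT3 (Y705), with β-actin as loading control.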

Mus musculus [12] = experiment: Toxicity in athymic Balb/c nude mouse xenografted with human SUM149 cells assessed as change in body weight at 10 to 30 mg/kg, ip administered every other day for 5 days; type: organism-based; design: dose 10-30 mg/kg, route intraperitoneal; conditions: in vivo, 120 h; method in brief: as §2
[13] = Drug uptake in human MDA-MB-231 cell cytoplasm at 10 uM after 1 hr by two-photon confocal microscopy; type: ADME, cell-based; conditions: mda-mb-231, 1 h
Method in brief: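 MDA-MB-231 cells grown overnight on fibronectin/[…]-coated slides, then given 10 μM compound or DMSO for 1 h. Cells washed with PBS and fixed in 4% formaldehyde. Two-photon excitation at 725 nm, emission collected through a 500–550 nm filter.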

A549 [14] = experiment: Antitumor activity against human A549 cells xenografted in athymic Balb/c nude mouse at 10 mg/kg, ip administered every other day for 27 days measured on day 9; type: functional; conditions: route intraperitoneal, read-out: TGI
Method in brief: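 Male and female athymic nude mice (18–22 g) implanted subcutaneously in the right auxiliary region with 3×10^6 A549 cells. Mice were randomized into groups of five 3 days after implantation, and dosing started at about 50 mm³ tumor. Working solution 1 mg/mL in 10% Cremophore/3% PEG400/87% PBS; ip every other day, vehicle control. Caliper volume L×w×w/2, mean ± SEM, n = 5.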

MDA-MB-453 = experiment: Cytotoxicity against human MDA-MB-453 cells after 72 hrs by MTT assay; type: functional, cell-based; method in brief: as §1
SUM149PT = experiment: Cytotoxicity against human SUM149PT cells after 72 hrs by MTT assay; type: functional, cell-based; method in brief: as §1
[15] = biological target: Tyrosine-protein phosphatase non-receptor type 6 (Homo sapiens) (UniProt P29350); experiment: Induction of PTPN6 in human Hs578T cells assessed as inhibition of STAT3 phosphorylation at 3 uM after 16 hrs by Western blotting analysis in presence of pervanadate; type: cell-based; conditions: Hs-578T; method in brief: as §4
[16] = Antitumor activity against human SUM149 cells xenografted in athymic Balb/c nude mouse assessed as PTPN6 upregulation at 30 mg/kg, ip administered every other day for 5 days measured on day 5 by Western blotting analysis; type: functional, organism-based; design: dose 30 mg/kg; conditions: SUM149PT
Method in brief: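 SUM149 subcutaneous xenografts in nude mice (n = 5), dosed ip every other day in Cremophore/PEG400/PBS vehicle. Tumors taken on day 5 were immunoblotted for PTPN6, STAT3 and pSTAT3, with GAPDH as control. PTPN6 quantified by densitometry with a one-tailed t test.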

[17] = biological target: Signal transducer and activator of transcription 3 (Homo sapiens) (UniProt P40763); experiment: Inhibition of STAT3 in human Hs578T cells assessed as reduction of IL-6 induced transactivation incubated for 1 hr prior to IL-6 challenge measured after 2 hrs by luciferase reporter gene assay; type: cell-based; conditions: Hs-578T
Method in brief: (§5)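 Cells transfected with the APRE-Luc STAT3-responsive reporter. Pretreated 1 h with increasing concentrations, then given 5 ng/mL IL-6: 2 h for HS578T, 16 h for MCF7. Luciferase read afterwards; relative activity as mean ± SD of triplicates.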

Mus musculus [18] = experiment: Toxicity in athymic Balb/c nude mouse xenografted with human SUM149 cells assessed as decreased activity at 10 to 30 mg/kg, ip administered every other day for 5 days; type: organism-based; design: dose 10-30 mg/kg, route intraperitoneal; conditions: in vivo, 120 h; method in brief: as §2
[19] = biological target: Signal transducer and activator of transcription 3 (Homo sapiens) (UniProt P40763); experiment: Inhibition of STAT3 in human MCF7 cells assessed as reduction of IL-6 induced transactivation incubated for 1 hr prior to IL-6 challenge measured after 16 hrs by luciferase reporter gene assay; type: cell-based; method in brief: as §5

Work on Cc1c(OS(=O)(=O)c2cccc3c(N(C)C)cccc23)ccc2c1[nH]c1cc(O)ccc12 yielded a GI50 [1] of 3000 nM, a TGI [2] of 57% and a GI50 (A549 [3]) of 2500 nM. The Activity (Hs-578T [4]) was “inactive”, the inhibition [5] was “Active” and the inhibition [6] was “Dose-dependent effect”. For the same compound, the Activity (Mus musculus [7]) was “Non-toxic”, the inhibition [8] was “Active” and the Activity (Mus musculus [9]) was “Non-toxic”. The Activity (HCC1937) was “Active”, the Activity (Hs-578T [10]) was “Dose-dependent effect” and the inhibition [11] was “inactive”. For the same compound, the Activity (Mus musculus [12]) was “Non-toxic”, the Drug uptake [13] was “Active” and the inhibition in vivo at 10 mg/kg (A549 [14]) was 73.8%. For the same compound, the Activity (MDA-MB-453) was “Active”, the Activity (SUM149PT) was “Active” and the inhibition [15] was “inactive”. For the same compound, the Activity [16] was “Active”, the inhibition [17] was “Dose-dependent effect” and the Activity (Mus musculus [18]) was “Non-toxic”. The inhibition [19] was “Active”.
